The source of these data is ChEMBL document CHEMBL5329221, “A covalent fragment-based strategy targeting a novel cysteine to inhibit activity of mutant EGFR kinase” (RSC Med Chem, 2023).

Activity calls are given as the source filed them. No cut-off for these calls is given here.

For assay [1], the system named is Epidermal growth factor receptor (Homo sapiens), P00533 [T790M,L858R,C797S,E865A,E866A,K867A]. Nature of the assay: Binding affinity to N-terminal His6-tagged human EGFR T790M/L858R/C797S/E865A/E866A/K867A mutant expressed in Sf9 cells at pH 7.4 incubated for 1 hrs by TOF-MS analysis.
The test system is the same in assay [2]. In words: Binding affinity to N-terminal His6-tagged human EGFR T790M/L858R/C797S/E865A/E866A/K867A mutant expressed in Sf9 cells at pH 7.4 assessed as covalent adduct formation incubated for 1 hrs by TOF-MS analysis.
For assay [3], the system named is Epidermal growth factor receptor (Homo sapiens), P00533 [T790M,L858R,E865A,E866A,K867A]. In words: Binding affinity to N-terminal His6-tagged human EGFR T790M/L858R/E865A/E866A/K867A mutant expressed in Sf9 cells at pH 7.4 assessed as covalent adduct formation incubated for 1 hrs by TOF-MS analysis.
Assay [4] has the same test system. Nature of the assay: Binding affinity to N-terminal His6-tagged human EGFR T790M/L858R/E865A/E866A/K867A mutant expressed in Sf9 cells at pH 7.4 assessed as covalent adduct formation preincubated with nazartinib followed by compound addition and measured after 1 hrs by TOF-MS analysis.
In assay [5] the target is Epidermal growth factor receptor (Homo sapiens) (UniProt P00533). Nature of the assay: Binding affinity to N-terminal twin Strep-tagged human wild type EGFR (694 to 1022 residues) expressed in Sf9 cells at pH 7.4 assessed as covalent adduct formation preincubated with maleimide followed by compound addition and measured after 1 hrs by TOF-MS analysis.
Assay [6] concerns Epidermal growth factor receptor (Homo sapiens), P00533 [L858R,T790M,C797S]. In words: Inhibition of N-terminal His6-tagged human EGFR L858R/T790M/C797S mutant expressed in Sf9 cells assessed as decrease in substrate phosphorylation using Ulight-JAK1 peptide as substrate at 500 uMincubated for 1.5 hrs in presence of ATP by TR-FRET based LANCE Ultra kinase assay. In general terms: In TR-FRET formats the signal depends on donor and acceptor labels being close together.

Assay [7] deals with Epidermal growth factor receptor (Homo sapiens, UniProt P00533, C797S/L858R/T790M). Nature of the assay: Inhibition of N-terminal His6-tagged human EGFR L858R/T790M/C797S mutant expressed in Sf9 cells assessed as decrease in substrate phosphorylation using Ulight-JAK1 peptide as substrate incubated for 1.5 hrs in presence of ATP by TR-FRET based LANCE Ultra kinase assay. A digest of the protocol: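 LANCE Ultra TR-FRET assay with 0.25 nM EGFR_TM, 1 µM ATP, 50 nM ULight-JAK1 peptide, 50 mM HEPES pH 7.5, 10 mM MgCl2, 5 mM MnCl2, 1 mM DTT, 0.015% Brij35, 5% DMSO, 1.5 h at 23°C. EDTA stop, Eu-anti-pTyr PT66, 1 h. Signal is the 665/620 nm ratio, normalised to no-protein controls. IC50 from a four-parameter fit, otherwise % inhibition at the top concentration.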

As a reminder, the inhibition is the relative decrease from the control value, in per cent. One may read the IC50 as the midpoint of a concentration-inhibition curve.

With `C=CC(=O)Nc1ccccn1`, the outcome in assay [1], in assay [2] and in assay [3] was Active. For the same compound, the result in assay [4] and in assay [5] was inactive. Besides, the inhibition in assay [6] was determined as 52.3%. In assay [7], the IC50 is greater than 500 µM.

As for `C=CC(=O)Nc1cc(-c2ccccc2)ccn1`, the IC50 in assay [7] was found to be 32 µM.

`C=CC(=O)Nc1cc(-c2cn(C)c3ccccc23)ccn1`: the IC50 in assay [7] was 9 µM.

In the case of `C=CC(=O)Nc1cc(N(C)C)n2nc(C)cc2n1`, the result in assay [2] and in assay [3] was Active.

Consider `C=CC(=O)Nc1ccc2cccnc2c1`, for which the outcome in assay [1], in assay [2] and in assay [3] was Active. Besides, the result in assay [4] and in assay [5] was inactive.

For the compound `C=CC(=O)Nc1cccc(O)c1`, the result in assay [2] and in assay [3] was Active.

As to `C=CC(=O)Nc1cc2ccccn2n1`, the result in assay [1], in assay [2] and in assay [3] was Active. Further, the outcome in assay [4] and in assay [5] was inactive.

Regarding `C=CC(=O)Nc1ccc[nH]c1=O`, the outcome in assay [2] and in assay [3] was Active.

For `C=CC(=O)Nc1cccc(NC(C)=O)n1`, the outcome in assay [2] and in assay [3] was Active.

Turning to `C=CC(=O)Nc1cccc2c1ncn2C`, the outcome in assay [2] and in assay [3] was Active.

As for `C=CC(=O)Nc1cccc(C(C)=O)c1`, the outcome in assay [2] and in assay [3] was Active.

Take `C=CC(=O)Nc1ccc2c(C)n(C)nc2c1`: the result in assay [2] and in assay [3] was Active.
